Laboratory results from ChEMBL document CHEMBL3351603, “Design of a hydrogen peroxide-activatable agent that specifically targets cancer cells” (Bioorg Med Chem, 2014).
pIC50: −log10 of the molar value.

Columns and labels:
[1] = Cytotoxicity against human MA9.3 cells after 48 hrs by MTT assay; format: functional, cell-based
Outline: (§1)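 Cells seeded at 4 × 10^4/well and held overnight at 37°C. Exposed 48 h to freshly dissolved compound. Cells were then pelleted, the medium replaced with fresh medium holding MTT (5 mg/mL stock), and incubated 4 h. Formazan dissolved in DMSO and read at 575 nm. IC50 from a four-parameter sigmoid fit. Triplicates, assay run twice. MA9.3RAS (MLL-AF9 + NrasG12D-transformed CD34+ cells) grown in IMDM with 20% bovine calf serum. Cord-blood CD34+ cells grown in the same medium plus SCF, IL-3, IL-6, Flt-3L and TPO.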

[2] = Selectivity ratio of IC50 for human primary CD34+ blood stem cells to IC50 for human MA9.3 cells; conditions: primary CD34+ blood stem cells versus MA9.3 cells, read-out: Ratio IC50
[3] = Decrease in KEAP1 protein expression in human MA9.3 cells at 20 uM after 24 hrs relative to control
[4] = Cytotoxicity against human CD34-positive blood stem/progenitor cells after 48 hrs by MTT assay; format: cell-based; outline: as §1
[5] = Decrease in ROS level in human MA9.3 cells assessed as fluorescence intensity at 20 uM DCF fluorescence assay (reference value: 1.06 +/- 0.13 no_unit); format: functional
Homo sapiens = species: Homo sapiens; assay: Decrease in ROS level in human MA9.3 cells at 20 uM DCF fluorescence assay; format: functional, cell-based; conditions: TDE = time-dependent effect
Outline: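 Actively growing MA9.3RAS cells suspended in 1× HBSS at 4×10^5 cells/ml. DCF-DA added to 10 μM final, with HBSS alone as blank. Compound added in HBSS to 20 μM final. Plate held at 37°C and fluorescence (ex 485/em 535 nm) read every 15 min for 1 h, with light exposure limited. Mean ± SD of six replicates, unpaired t-test.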

| SMILES | pIC50 [1] | selectivity ratio [2] | further results |
| --- | --- | --- | --- |
| COc1cc(/C=C/C(=O)N2CCC=CC2=O)cc(OC)c1OC [PIPLARTINE] | 5.70 | 3.7 |  |
| O=C(CNC1CCCCC1)Nc1cc(O)ccc1O | 5.70 | 11.5 | Ratio [3]: 0.65; Activity [4]: Non-toxic; Flu intensity [5]: 4.31; Activity (Homo sapiens): tde |
| COc1ccc(OC)c(NC(=O)CN(C)c2ccccc2)c1 | < 4.00 |  |  |
| O=C(CSc1ccccc1)Nc1cc(O)ccc1O | 5.30 |  |  |
| CCCN(C)CC(=O)Nc1cc(O)ccc1O | 4.74 |  |  |
| O=C(COc1ccccc1)Nc1cc(O)ccc1O | 5.52 |  |  |
| NC1=CC(=O)C=CC1=O | 4.80 |  |  |
| CN(CC(=O)Nc1ccccc1O)c1ccccc1 | < 4.00 |  |  |
| CN(CC(=O)NC1=CC(=O)C=CC1=O)c1ccccc1 | 4.68 |  |  |
| CN(CC(=O)Nc1cc(O)ccc1O)c1ccccc1 | 5.22 | 2 |  |
| O=C(CO)Nc1cc(O)ccc1O | 4.92 |  |  |
| CC(=O)Nc1cc(O)ccc1O | 4.46 |  |  |
| C=C1C(=O)O[C@@H]2[C@H]3O[C@]3(C)CC/C=C(\C)CC[C@@H]12 | 5.52 | 2.1 |  |
| CN(CC(=O)Nc1cccc(O)c1)c1ccccc1 | < 4.00 |  |  |
| O=C(CNc1ccccc1)Nc1cc(O)ccc1O | 4.89 |  |  |
| CN(CC(=O)Nc1cc(O)ccc1O)C1CCCCC1 | 5.05 | 3.8 |  |
